Measurements: ChEMBL document CHEMBL2321795, “Solubility-driven optimization of (pyridin-3-yl) benzoxazinyl-oxazolidinones leading to a promising antibacterial agent” (J Med Chem, 2013)
In brackets after ≈: the same amount, converted by molar mass.

Key:
[1] = Cmax in Sprague-Dawley rat at 15 mg/kg, po by LC-MS analysis; type: ADME, organism-based; design: dose 15 mg/kg, route oral; conditions: in vivo
In short: (§1)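 Rats were dosed orally or by intravenous injection. For prodrugs, all parameters were based on the active parent antibacterial detected in plasma, and each prodrug dose was also given as an equivalent parent dose. Parameters were Cmax, Tmax, elimination T1/2, AUC from the concentration–time curve, clearance and oral bioavailability F.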

Enterococcus faecium [2] = assay: Ratio of linezolid MIC to compound MIC for linezolid-resistant Enterococcus faecium; type: functional
In short: (§2)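 Agar dilution per NCCLS, with linezolid tested alongside as control. Compounds were diluted 2-fold in sterile water, then 10-fold into Mueller–Hinton agar (final 16–0.03125 μg/mL). Strains (E. faecalis 3, E. faecium 3, S. aureus 3, S. epidermidis 1) were grown in MH broth at 35 °C for 8 h, adjusted to 0.5 McFarland, multipoint-inoculated, and incubated at 35 °C for 16 h. The ratio is linezolid MIC over compound MIC.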

Enterococcus faecalis [3] = assay: Ratio of linezolid MIC to compound MIC for linezolid-resistant Enterococcus faecalis; type: functional; in short: as §2
[4] = tested on: Staphylococcus epidermidis; assay: Ratio of linezolid MIC to compound MIC for linezolid-resistant Staphylococcus epidermidis; type: functional; in short: as §2
Staphylococcus aureus [5] = assay: Ratio of linezolid MIC to compound MIC for linezolid-resistant Staphylococcus aureus; type: functional; in short: as §2
Enterococcus faecium [6] = assay: Antibacterial activity against linezolid-resistant Enterococcus faecium after 16 hrs by NCCLS agar dilution method; type: functional
In short: (§3)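 Agar dilution MIC. Stocks were 320 μg/mL in 50% aqueous DMSO, 2-fold serially diluted in sterile water, then diluted 10-fold into Mueller–Hinton agar to give 16–0.03125 μg/mL final. Organisms were grown in MH broth at 35 °C for 8 h and adjusted to 0.5 McFarland. They were spotted onto drug-containing plates with a multipoint inoculator and incubated at 35 °C for 16 h. Linezolid was the positive control.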

Enterococcus faecalis [7] = assay: Antibacterial activity against linezolid-resistant Enterococcus faecalis after 16 hrs by NCCLS agar dilution method; type: functional; in short: as §3
[8] = tested on: Staphylococcus epidermidis; assay: Antibacterial activity against linezolid-resistant Staphylococcus epidermidis after 16 hrs by NCCLS agar dilution method; type: functional; in short: as §3
Staphylococcus aureus [9] = assay: Antibacterial activity against linezolid-resistant Staphylococcus aureus after 16 hrs by NCCLS agar dilution method; type: functional; in short: as §3
Staphylococcus aureus [10] = assay: Antibacterial activity against Staphylococcus aureus ATCC 29213 after 16 hrs by NCCLS agar dilution method; type: functional; conditions: ATCC 29213, 16 h; in short: as §3
Enterococcus faecalis [11] = assay: Antibacterial activity against Enterococcus faecalis after 16 hrs by NCCLS agar dilution method; type: functional
In short: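 Agar dilution MIC per NCCLS, 6 E. faecalis strains. Stock was 320 μg/mL in 50% water/DMSO, serially 2-fold diluted in sterile water, then 10-fold into Mueller–Hinton agar to give 16–0.03125 μg/mL final. Inocula came from MH broth cultures grown 8 h at 35 °C, adjusted to 0.5 McFarland and spotted by multipoint inoculator. Plates were read after 16 h at 35 °C.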

Streptococcus pneumoniae = assay: Antibacterial activity against penicillin-resistant Streptococcus pneumoniae after 16 hrs by NCCLS agar dilution method; type: functional; in short: as §3
[12] = tested on: Staphylococcus epidermidis; assay: Antibacterial activity against methicillin-resistant Staphylococcus epidermidis after 16 hrs by NCCLS agar dilution method; type: functional; in short: as §3
[13] = tested on: Staphylococcus epidermidis; assay: Antibacterial activity against methicillin-sensitive Staphylococcus epidermidis after 16 hrs by NCCLS agar dilution method; type: functional; in short: as §3
Staphylococcus aureus [14] = assay: Antibacterial activity against methicillin-resistant Staphylococcus aureus after 16 hrs by NCCLS agar dilution method; type: functional; in short: as §3
Staphylococcus aureus [15] = assay: Antibacterial activity against methicillin-sensitive Staphylococcus aureus after 16 hrs by NCCLS agar dilution method; type: functional; in short: as §3
[16] = Oral bioavailability in Sprague-Dawley rat at 15 mg/kg; type: ADME, organism-based; conditions: in vivo; in short: as §1
[17] = Clearance in Sprague-Dawley rat at 5 mg/kg, iv by LC-MS analysis; type: ADME, organism-based; design: dose 5 mg/kg, route intravenous; conditions: in vivo
In short: (§4)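 Rats received the compound by intravenous injection, with oral dosing run in parallel. Clearance (CLz) is reported in L/h/kg. Elimination half-life (T1/2) is reported in h and was taken from the plasma concentration–time profile.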

[18] = AUC in Sprague-Dawley rat at 5 mg/kg, iv by LC-MS analysis; type: ADME, organism-based; design: dose 5 mg/kg, route intravenous; conditions: plasma
In short: (§5)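 Rats dosed orally or by intravenous injection. AUC is the area under the plasma concentration–time curve. For the prodrug entries, all PK values were based on the amount of the active parent antibacterial detected, not the administered prodrug.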

[19] = AUC in Sprague-Dawley rat at 15 mg/kg, po by LC-MS analysis; type: ADME, organism-based; design: dose 15 mg/kg, route oral; conditions: plasma; in short: as §5
[20] = Elimination half life in Sprague-Dawley rat at 5 mg/kg, iv by LC-MS analysis; type: ADME, organism-based; design: dose 5 mg/kg, route intravenous; conditions: in vivo, read-out: beta t1/2 (converted); in short: as §4
[21] = Tmax in Sprague-Dawley rat at 15 mg/kg, po by LC-MS analysis; type: ADME, organism-based; design: dose 15 mg/kg, route oral; conditions: in vivo; in short: as §1
[22] = Elimination half life in Sprague-Dawley rat at 15 mg/kg, po by LC-MS analysis; type: ADME, organism-based; design: dose 15 mg/kg, route oral; conditions: in vivo, read-out: beta t1/2 (converted); in short: as §1
[23] = biological target: Voltage-gated inwardly rectifying potassium channel KCNH2 (Homo sapiens, UniProt Q12809)
[24] = Cmax in Sprague-Dawley rat at 50 mg/kg, po by LC-MS analysis; type: ADME, organism-based; design: dose 50 mg/kg, route oral; conditions: in vivo; in short: as §1
[25] = AUC in Sprague-Dawley rat at 50 mg/kg, po by LC-MS analysis; type: ADME, organism-based; design: dose 50 mg/kg, route oral; conditions: plasma; in short: as §1
[26] = Elimination half life in Sprague-Dawley rat at 50 mg/kg, po by LC-MS analysis; type: ADME, organism-based; design: dose 50 mg/kg, route oral; conditions: in vivo, read-out: beta t1/2 (converted); in short: as §1
[27] = Tmax in Sprague-Dawley rat at 50 mg/kg, po by LC-MS analysis; type: ADME, organism-based; design: dose 50 mg/kg, route oral; conditions: in vivo; in short: as §1
[28] = Elimination half life in Sprague-Dawley rat at 10 mg/kg, iv by LC-MS analysis; type: ADME, organism-based; design: dose 10 mg/kg, route intravenous; conditions: in vivo, read-out: beta t1/2 (converted); in short: as §1
[29] = Aqueous solubility of the compound; conditions: aqueous (not further specified)
[30] = Clearance in Sprague-Dawley rat at 10 mg/kg, iv by LC-MS analysis; type: ADME, organism-based; design: dose 10 mg/kg, route intravenous; conditions: in vivo; in short: as §1
[31] = AUC in Sprague-Dawley rat at 10 mg/kg, iv by LC-MS analysis; type: ADME, organism-based; design: dose 10 mg/kg, route intravenous; conditions: plasma; in short: as §5
Staphylococcus aureus [32] = assay: Antibacterial activity against methicillin-sensitive Staphylococcus aureus ATCC 19636 infected in iv dosed systemic infection mouse model administered 1 hr post infection measured after 48 hrs; type: functional; conditions: ATCC 19636, iv
In short: (§6)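 Female ICR mice weighing 20–22 g, six per group, received 0.5 mL of 10⁷–10⁸ CFU/mL S. aureus intraperitoneally as a lethal systemic challenge. Dosing was oral or intravenous 1 h post-infection at 2.5, 5, 10 and 20 mg/kg, with linezolid as comparator.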

Staphylococcus aureus [33] = assay: Antibacterial activity against methicillin-sensitive Staphylococcus aureus ATCC 19636 infected in po dosed systemic infection mouse model administered 1 hr post infection measured after 48 hrs; type: functional; conditions: ATCC 19636, po; in short: as §6

Voltage-gated inwardly rectifying potassium channel KCNH2, sequence (Q12809 whole entry): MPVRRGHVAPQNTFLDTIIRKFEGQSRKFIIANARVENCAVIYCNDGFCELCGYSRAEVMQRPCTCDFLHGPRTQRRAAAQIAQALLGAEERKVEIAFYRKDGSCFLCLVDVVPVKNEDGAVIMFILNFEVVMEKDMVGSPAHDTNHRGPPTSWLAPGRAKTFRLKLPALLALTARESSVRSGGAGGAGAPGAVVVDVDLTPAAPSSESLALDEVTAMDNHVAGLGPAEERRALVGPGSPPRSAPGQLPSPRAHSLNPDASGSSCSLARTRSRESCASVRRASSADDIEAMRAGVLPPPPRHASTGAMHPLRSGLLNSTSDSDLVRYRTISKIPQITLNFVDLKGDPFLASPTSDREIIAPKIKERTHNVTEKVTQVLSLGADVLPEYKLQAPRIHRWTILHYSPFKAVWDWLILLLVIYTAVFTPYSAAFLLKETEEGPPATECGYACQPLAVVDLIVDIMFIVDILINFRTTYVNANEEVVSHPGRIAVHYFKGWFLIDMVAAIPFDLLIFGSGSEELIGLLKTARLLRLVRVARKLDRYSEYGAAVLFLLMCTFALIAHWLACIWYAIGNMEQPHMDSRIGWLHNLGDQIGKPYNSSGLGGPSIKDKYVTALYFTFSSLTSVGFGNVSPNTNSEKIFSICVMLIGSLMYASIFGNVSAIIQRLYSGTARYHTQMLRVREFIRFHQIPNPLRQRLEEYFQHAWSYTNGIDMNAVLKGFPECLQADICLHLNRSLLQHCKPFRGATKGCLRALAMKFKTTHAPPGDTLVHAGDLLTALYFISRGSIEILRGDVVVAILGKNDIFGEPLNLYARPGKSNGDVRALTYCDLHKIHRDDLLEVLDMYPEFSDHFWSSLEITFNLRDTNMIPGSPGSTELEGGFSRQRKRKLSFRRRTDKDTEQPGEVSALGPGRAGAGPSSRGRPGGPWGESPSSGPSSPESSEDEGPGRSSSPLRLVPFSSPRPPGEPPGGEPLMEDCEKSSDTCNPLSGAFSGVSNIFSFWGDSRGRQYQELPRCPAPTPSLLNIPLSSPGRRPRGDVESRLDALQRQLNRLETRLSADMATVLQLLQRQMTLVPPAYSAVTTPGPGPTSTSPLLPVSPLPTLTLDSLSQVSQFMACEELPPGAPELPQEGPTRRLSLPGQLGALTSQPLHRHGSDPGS

SMILES	Cmax [1] [ng/mL]	MIC (Enterococcus faecium [6]) [µg/mL]	MIC (Enterococcus faecalis [7]) [µg/mL]	MIC [8] [µg/mL]	MIC (Staphylococcus aureus [9]) [µg/mL]	MIC (Staphylococcus aureus [10]) [µg/mL]	MIC (Enterococcus faecalis [11]) [µg/mL]	MIC (Streptococcus pneumoniae) [µg/mL]	MIC [12] [µg/mL]	MIC [13] [µg/mL]	MIC (Staphylococcus aureus [14]) [µg/mL]	MIC (Staphylococcus aureus [15]) [µg/mL]	bioavailability [16] [%]	AUC [19] [ng·h/mL]	Tmax [21] [h]	half-life [22] [h]	half-life [28] [h]	clearance [30] [mL/min/kg]	AUC [31] [ng·h/mL]	also measured
CN1C[C@@H](c2ccc(-c3ccc4c(c3)OC[C@H]3[C@H](CO)OC(=O)N43)cn2)OC1=O	809	2 (≈ 5.03 µM)	2 (≈ 5.03 µM)	2 (≈ 5.03 µM)	4 (≈ 10.1 µM)	0.5 (≈ 1.26 µM)	1 (≈ 2.52 µM)	0.5 (≈ 1.26 µM)	0.25 (≈ 0.629 µM)	0.25 (≈ 0.629 µM)	0.5 (≈ 1.26 µM)	0.5 (≈ 1.26 µM)	44.8	2170	1	1.93				Ratio (Enterococcus faecium [2]): 4; Ratio (Enterococcus faecalis [3]): 4; Ratio [4]: 4; Ratio (Staphylococcus aureus [5]): 4; clearance [17]: 53.7 mL/min/kg; AUC [18]: 1560 ng·h/mL; half-life [20]: 2.51 h; IC50 [23]: > 40 µM
N#Cc1ccc(-c2ccc3c(c2)OC[C@H]2[C@H](CO)OC(=O)N32)cn1		2 (≈ 6.19 µM)	2 (≈ 6.19 µM)	4 (≈ 12.4 µM)	4 (≈ 12.4 µM)	0.25 (≈ 0.773 µM)	1 (≈ 3.09 µM)	0.25 (≈ 0.773 µM)	0.125 (≈ 0.387 µM)	0.25 (≈ 0.773 µM)	0.25 (≈ 0.773 µM)	0.25 (≈ 0.773 µM)								Cmax [24]: 3020 ng/mL; AUC [25]: 33400 ng·h/mL; half-life [26]: 4.69 h; Tmax [27]: 4.5 h
O=C1O[C@@H](CO)[C@@H]2COc3cc(-c4ccc(Cn5cncn5)nc4)ccc3N12		8 (≈ 21.1 µM)	8 (≈ 21.1 µM)	8 (≈ 21.1 µM)	16 (≈ 42.2 µM)	1 (≈ 2.64 µM)	1 (≈ 2.64 µM)	0.5 (≈ 1.32 µM)	0.5 (≈ 1.32 µM)	0.5 (≈ 1.32 µM)	0.5 (≈ 1.32 µM)	0.5 (≈ 1.32 µM)								
O=C1OC(COP(=O)([O-])[O-])CN1c1ccc(-c2ccc3c(c2)OC[C@H]2[C@H](CO)OC(=O)N32)cn1.[Na+].[Na+] (some centres not stated)	650												19.7	1230	0.25	1.61	1	33.8	4000	solubility [29]: 534 mg/mL
N=C(N)NCCC[C@H](N)C(=O)O.N=C(N)NCCC[C@H](N)C(=O)O.O=C1OC(COP(=O)(O)O)CN1c1ccc(-c2ccc3c(c2)OC[C@H]2[C@H](CO)OC(=O)N32)cn1 (some centres not stated)	416												32.6	914	0.25	1.45	0.26	46.3	1800	
CC(=O)NC[C@H]1CN(c2ccc(N3CCOCC3)c(F)c2)C(=O)O1 [LINEZOLID]		16 (≈ 47.4 µM)		8 (≈ 23.7 µM)	> 8	1 (≈ 2.96 µM)			2 (≈ 5.93 µM)	1 (≈ 2.96 µM)	1 (≈ 2.96 µM)	1 (≈ 2.96 µM)								ED50 (Staphylococcus aureus [32]): 7.07 mg/kg; ED50 (Staphylococcus aureus [33]): 8.28 mg/kg
